Hep lipid drop: modulators of hepatic lipid droplet formation; AML12 mouse hepatocytes, oleate lipid droplets, BODIPY imaging; inhibition, % at 6.5 µM; hit rate 0.4% among 240,000; AID 1656;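 active = lipid droplet intensity inhibited by at least 50%, with more than 500 cells counted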
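Assay system: AML12 mouse liver cells | Compound: 6.5 µM single-point dosing | Schedule: Overnight exposure | Technique: Fluorescence imaging, 20x objective, two fields per well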
MrgX1 antag: antagonists of human MrgX1 receptor; Q96LB2; MRGX1-HEK293 calcium flux, Fluo-4, BAM8-22 antagonism; active compounds read low; B-score at 10 µM; hit rate 1.3% among 310,000; AID 588676;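 active = calcium-response B-score plate-corrected more than 3 library SD below zero, starting fluorescence within 5 deviations, no agonist response on first addition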;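 also: peak minus trough fluorescence over baseline after final BAM8-22 challenge near maximal dose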
Target sequence (Q96LB2 whole entry, looked up): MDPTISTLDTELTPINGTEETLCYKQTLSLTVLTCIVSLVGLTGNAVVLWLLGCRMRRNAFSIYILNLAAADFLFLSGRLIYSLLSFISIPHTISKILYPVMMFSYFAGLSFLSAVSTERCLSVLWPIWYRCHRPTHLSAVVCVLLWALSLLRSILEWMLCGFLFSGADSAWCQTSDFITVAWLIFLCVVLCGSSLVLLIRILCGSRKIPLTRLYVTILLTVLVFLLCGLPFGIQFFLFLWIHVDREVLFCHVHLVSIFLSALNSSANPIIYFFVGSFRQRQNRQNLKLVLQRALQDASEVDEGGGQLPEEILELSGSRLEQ
RGS4 block: human RGS4 inhibition; B-score at 10 µM; hit rate 0.45% among 310,000; HEK293 M3R/RGS4 inducible, Fluo-4 calcium flux; active compounds read high; triggered by carbachol at its EC20; AID 463165;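 active = B-score, a plate-corrected calcium signal, over three deviations above library mean, with baseline fluorescence within five deviations of library mean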;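 also: RGS4 expression induced by doxycycline in cells with stable M3 receptor; B-score is computed from the integrated fluorescence ratio over baseline after carbachol; higher B-score means a larger calcium signal and so more RGS4 inhibition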
Target sequence (P49798 whole entry, looked up): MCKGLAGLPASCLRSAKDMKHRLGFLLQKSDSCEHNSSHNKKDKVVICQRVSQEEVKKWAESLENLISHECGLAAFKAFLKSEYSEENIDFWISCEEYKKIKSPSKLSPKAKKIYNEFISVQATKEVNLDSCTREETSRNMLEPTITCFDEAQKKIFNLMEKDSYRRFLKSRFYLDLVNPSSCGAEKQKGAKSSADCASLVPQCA
RGS4 pot: potentiators or activators of RGS4 | HEK293 M3R/inducible RGS4, carbachol calcium flux Fluo4; active compounds read low | B-score at 10 µM | hit rate 0.92% among 310,000 | AID 463111;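 active = B-score of the integrated calcium signal more than 4 SD below the library mean, with starting fluorescence not abnormally high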;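 also: negative B-score means reduced calcium response which marks RGS4 activation or potentiation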
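Material: Inducible-RGS4 HEK293 cells carrying M3 receptor; also added: carbachol at ECmax as muscarinic agonist stimulus; incubation: compound preincubation 20 min at room temperature before agonist; signal: Fluo4-AM (2 µM) calcium-flux fluorescence, kinetic read; measure: integrated calcium ratio converted to B score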
MrgX1 ag: human MrgX1 receptor agonism, primary screen | AID 588627 | B-score at 10 µM | hit rate 0.44% among 310,000 | MrgX1-HEK293 cells, Fluo-4 calcium fluorescence, agonist mode; active compounds read high;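 active = calcium response B-score plate-corrected fluorescence ratio at least 3 library SD, with starting fluorescence B-score inside 5 SD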
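times = overnight plating, then 30 min 37 °C plus 30 min room-temperature dye loading | assay system = stable human MrgX1 HEK293 cell line | input = fifteen thousand cells per well | signal = kinetic calcium dye fluorescence, Fluo-4 NW | dosing = compound delivered in addition one of three | read-out = B-scored fluorescence response ratio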
MrgX1 allo act: human MrgX1 positive allosteric modulation, primary screen. B-score at 10 µM. MrgX1-HEK293, Fluo-4 calcium flux, FDSS; active compounds read high. hit rate 0.63% among 310,000. Q96LB2;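 active = plate-corrected calcium response at least 3 library SD above typical, normal starting fluorescence, not activating the receptor alone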;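 also: compound read alongside a low EC10 to EC30 dose of BAM8-22 agonist; peak minus trough fluorescence over baseline measured at the second addition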
MrgX1 ant reconf: human MrgX1 receptor antagonism, re-confirmation screen; remaining BAM8-22 calcium response % of control (active compounds read low), % at 10 µM; MrgX1-HEK293, BAM8-22 calcium flux, Fluo-4; active compounds read low; hit rate 19% among 2,300; shares compounds with MrgX1 antag;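 active = remaining agonist calcium response no higher than 100% minus 3 SD of agonist-only control wells, with starting fluorescence near control levels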;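 also: agonist BAM8-22 given at a near maximal EC90 to ECmax level; peak minus minimum fluorescence divided by baseline after agonist addition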
HEK293 Ca flux: counter-screen for MrgX1 antagonists: effect in parental HEK293 cells; shares compounds with MrgX1 antag; Fluo-4 calcium fluorescence, FDSS; fluorescence ratio F(max-min)/F0 at 10 µM; hit rate 2% among 4,000; AID 624111;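 active = duplicate-averaged calcium fluorescence ratio at least three times the standard deviation of buffer wells, a nonspecific response in parental cells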
HEK293 Ca counter: counter-screen for MrgX1 allosteric activators: effect in parental HEK293 cells; shares compounds with MrgX1 antag; parental HEK293 calcium flux, Fluo-4 fluorescence ratio; active compounds read high; fluorescence ratio F(max-min)/F0 at 10 µM; hit rate 0.4% among 4,000; AID 624114;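 active = calcium fluorescence ratio, averaged over duplicates, at least 3 SD of the buffer-well ratio, meaning a nonspecific response in receptor-free cells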;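 also: untransfected parental HEK293 lacking MrgX1 used as counterscreen for MrgX1 allosteric activators; fluorescence change taken during the second addition on a kinetic imager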
HEK293 Ca cntr2: MrgX1 activator counter-screen hit in parental HEK293 cells. fluorescence ratio F(max-min)/F0 at 10 µM. Fluo-4 calcium fluorescence (FDSS); active compounds read high. hit rate 8.7% among 4,000. AID 624115. shares compounds with MrgX1 antag;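 active = calcium fluorescence ratio at least three times the spread of buffer wells, meaning a non-specific response in parental cells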
Starred values were filed as active, the others as inactive; i = inactive; . = no result shown. A selection: hits, their analogues and other compounds. The true share with any hit is near 3.8%.

SMILES	Hep lipid drop	MrgX1 antag	RGS4 block	RGS4 pot	MrgX1 ag	MrgX1 allo act	MrgX1 ant reconf	HEK293 Ca flux	HEK293 Ca counter	HEK293 Ca cntr2
COc1ccc(/C=C2/C(=O)ON=C2C)cc1Cl	9	i	i	i	i	i	.	.	.	.
CCOC(=O)N1CCC(NC(=O)c2ccc3c(c2)N=C(C)c2c(C)ccc(C)c2S3)CC1	-254	i	i	i	i	i	.	.	.	.
COC(=O)C1CCN(C(=O)C(C)Oc2ccc(Cl)cc2Cl)CC1 (stereo not drawn)	-9	-9.9*	i	i	i	i	i	i	i	i
COc1ccc(N=Cc2oc3ccc4ccccc4c3c2O)cc1	24	-5.1*	i	i	i	i	51%*	i	i	i
Cc1nc2c(C)cccn2c1/C(O)=C1\C(=O)C(=O)N(CCN(C)C)C1c1ccncc1 (stereo not drawn)	.	i	i	i	i	i	.	.	.	.
C=CCn1c(=NC(=O)c2ccccc2[N+](=O)[O-])sc2cc(S(C)(=O)=O)ccc21	18	i	i	i	i	i	.	.	.	.
Cc1ccc(-n2c(SCC(=O)Nc3cccc(S(N)(=O)=O)c3)nc3ccccc32)cc1	-3	i	i	i	i	i	.	.	.	.
O=C(CN1CCCc2ccccc21)NCCc1ccc(Cl)cc1	-31	i	i	i	i	i	.	.	.	.
Cc1ccccc1OCC(=O)N1CCc2ccccc2C1	4	i	i	i	i	i	.	.	.	.
Cc1ccc(C(C(=O)NC2CCCC2)N(Cc2ccc(F)cc2)C(=O)c2csnn2)o1 (stereo not drawn)	.	-4.6*	i	i	i	i	i	i	i	i
O=C(NCCCn1ccnc1)c1cccc(S(=O)(=O)Nc2ccc(Br)cc2)c1	.	-4.5*	i	i	i	i	i	i	i	i
COc1ccccc1NS(=O)(=O)c1cc(NC(=O)c2ccc(Cl)nc2)ccc1Cl	-16	-14*	i	i	i	i	54%*	i	i	i
CCN1CCCC1CNC1=NCCCCC1 (stereo not drawn)	.	-5.2*	i	i	i	i	83%*	i	i	i
O=C(NCc1ccc2c(c1)OCO2)c1ccc(NS(=O)(=O)c2ccc3c(c2)OCCO3)cc1	10	-6.9*	i	i	i	i	i	i	i	i
CCOC(=O)c1nnn(-c2nc(N3CCCC3)nc(N3CCCC3)n2)c1-c1ccccc1	.	i	i	i	i	i	.	.	.	.
CN1C(=O)c2ccc(NC(=O)c3cccc4ccccc34)cc2C1=O	-1	i	i	i	i	i	.	.	.	.
O=C(NCCCN1CCOCC1)c1cc2ccccc2cc1O	.	-4.7*	i	i	i	i	i	i	i	i
O=C(c1ccc([N+](=O)[O-])cc1)N1CCSC1c1ccccc1 (stereo not drawn)	0	i	i	i	i	i	.	.	.	.
CC(=O)Nc1cccc(NC(=O)CCn2c(=O)sc3ccccc32)c1	21	i	i	i	i	i	.	.	.	.
COc1ccc(N(CC(=O)Nc2c(C)n(C)n(-c3ccccc3)c2=O)S(=O)(=O)c2ccc(C)cc2)cc1OC	-1	i	i	i	i	i	.	.	.	.
COc1ccc2c(c1)[nH]c1c(N3CCSCC3)ncnc12	6	-12*	i	i	i	i	50%*	i	i	i
Cc1ccc2nc(N3CCN(c4ccccc4F)CC3)c(C=O)c(=O)n2c1	-6	i	i	i	i	i	.	.	.	.
CS(=O)(=O)c1ccc(C(=O)OCC(=O)N2CCCc3ccccc32)cc1	.	-7.3*	i	i	i	i	85%*	i	i	i
O=C(c1cccs1)N1CCc2c([nH]c3ccccc23)C1c1ccccn1 (stereo not drawn)	-7	i	i	i	i	i	.	.	.	.
O=C(Nc1ccc(NC(=O)c2ccccc2)nc1)c1ccncc1	-3	-6.8*	i	i	i	i	i	i	i	i
SMILES	Hep lipid drop	MrgX1 antag	RGS4 block	RGS4 pot	MrgX1 ag	MrgX1 allo act	MrgX1 ant reconf	HEK293 Ca flux	HEK293 Ca counter	HEK293 Ca cntr2
CC1CCC(C(C)C)C(OCC(O)CNC(C)c2ccccc2)C1 (stereo not drawn)	-15	i	i	i	i	i	.	.	.	.
CC1(C)COC(c2ccc(F)c([N+](=O)[O-])c2)=N1	15	i	i	i	i	i	.	.	.	.
Cc1ccc(CNC(=O)CCSCc2ccccc2F)cc1	.	i	i	i	i	i	.	.	.	.
O=C(c1cnn2c(-c3ccccc3)cc(-c3ccccc3)nc12)N1CCN(Cc2ccccc2)CC1	.	i	i	i	i	i	.	.	.	.
Cc1cccc(N(C)S(=O)(=O)c2cccc3nsnc23)c1	-10	-5*	i	i	i	i	i	i	i	i
Cc1ccc(C(=O)Nc2nccs2)cc1	16	-5.3*	i	i	i	i	i	i	i	i
O=c1ccc2cc(S(=O)(=O)NCc3ccccc3)ccc2[nH]1	-13	i	i	i	i	i	.	.	.	.
C=CCNC(=O)c1ccc(-n2cccc2)cc1	0	-8*	i	i	i	i	i	i	i	i
Cc1ccc(NC(=O)c2ccccc2)cc1	.	-4.7*	i	i	i	i	i	i	i	i
Cc1cc(=O)[nH]c(SCCOc2ccc(OC(C)C)cc2)n1	-16	-6.7*	i	i	i	i	i	i	i	i
O=C(NCC1CCCO1)C(c1ccc(F)cc1)N(C(=O)Cn1nnc(-c2ccc(F)cc2)n1)c1cccc(O)c1 (stereo not drawn)	16	i	i	i	i	i	.	.	.	.
O=C(c1ccc(Cl)c(S(=O)(=O)N2CCCCCC2)c1)N1CCN(c2ccccc2O)CC1	-2	-4.8*	i	i	i	i	80%*	i	i	i

Screening data from PubChem BioAssay.
